Data set [1] has as its system A549. Description: Antitumor activity in human A549 cells cultured as 3D spheroids assessed as fold decrease in spheroid volume at 0.5 uM measured up to 15 days by inverted microscopic analysis. It is filed as functional. To be noted: time <= 15 day. The procedure, abridged: (§1)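 Spheroids formed from 2000 cells/well in ultra-low attachment U-bottom wells over 3 days, then given a single dose on day 3. Half the media was replenished every 3 days. Transmitted-light images were taken through day 15, and spheroid volume was computed from images and expressed as fold-difference. Mean ± SD, n = 8; unpaired t-test.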

Data set [2] deals with A549. Description: Inhibition of gankyrin-proteasome protein-protein interaction in human A549 cells assessed as increase in phosphorylated p53 level at serine 6 residue at 0.04 to 0.33 uM measured after 48 hrs by Western blotting analysis. To be noted: dose 0.04-0.33 µM. It is filed as cell-based. The gist of the method: (§2)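 Cells in 10 cm dishes treated with varying concentrations (0.5% DMSO final) or DMSO only for 48 h. Lysed in RIPA with protease/phosphatase inhibitors on ice for 60 min. 15 μg protein resolved under reducing conditions, transferred to PVDF, and probed for p53, phospho-p53 S6/S15, Rb, gankyrin and cyclophilin. Detection by HRP-secondary ECL.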
(In general: In western blotting, separated proteins are transferred to a membrane and probed.)

Data set [3] has as its system A549. Description: Antitumor activity in human A549 cells cultured as 3D spheroids assessed as fold decrease in spheroid volume at 1 uM measured up to 15 days by inverted microscopic analysis. It is filed as functional. The following applies: time <= 15 day. The procedure, abridged: as §1
The target in data set [4] is T1, 26S proteasome non-ATPase regulatory subunit 10 (Homo sapiens) (UniProt O75832).
T1 sequence (whole entry): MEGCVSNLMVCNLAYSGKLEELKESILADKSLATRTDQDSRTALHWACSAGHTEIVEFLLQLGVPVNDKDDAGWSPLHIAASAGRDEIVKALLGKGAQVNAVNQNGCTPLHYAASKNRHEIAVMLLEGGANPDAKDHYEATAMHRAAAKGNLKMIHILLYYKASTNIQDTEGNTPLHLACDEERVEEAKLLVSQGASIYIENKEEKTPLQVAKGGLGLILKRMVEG
Description: Binding affinity to gankyrin (unknown origin) expressed in Escherichia coli BL21 (DE3) expression system assessed as decrease in thermal denaturation at 1.5 uM measured at 5 to 90 degreeC by circular dichroism spectropolarimeter analysis. The procedure, abridged:
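Recombinant His-tagged gankyrin expressed in E. coli BL21(DE3) Codon+RIL (IPTG 1 mM, 25 °C, ~5 h) and purified by Ni2+-IMAC. Thermal denaturation followed by CD at 217 nm over 5–90 °C with compound at 1.5 μM.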
On the technique in general: CD spectra are sensitive to the conformation of chiral molecules.

Data set [5] in a line: Cytotoxicity against HEK293 cells assessed as cell growth inhibition measured after 72 hrs by MTT assay. It is filed as toxicity, cell-based. To be noted: human. The gist of the method:
(§3)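 Cells seeded at 2.5 × 10^4 cells/well, allowed 24 h before dosing, then exposed to increasing concentrations (0.5% DMSO final) for 72 h at 37 °C, 5% CO2. MTT added at 1 mg/mL final in complete media for 2 h, formazan dissolved in DMSO, absorbance read at 570 nm. 6–8 repeats per treatment; IC50 from concentration–response fit.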
On the technique in general: Tetrazolium dyes change colour on reduction, which living cells bring about.

The test system of data set [6] is A549. Put plainly: Antitumor activity against human A549 cells tumor spheroids assessed as increase in dead cells by measuring red fluorescence intensity measured at 15 days by EthD-III staining based fluorescence microscopic analysis. It is filed as functional, cell-based. To be noted: dose 0.15-5 µM, time 15.0 day, DDE = dose-dependent effect. The gist of the method: (§4)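 Live/dead staining of 3D spheroids at day 15 after single-dose treatment: media replaced by kit reagent with calcein AM (live, green) and EthD-III (dead, red), 30 min in dark at room temperature, imaged at 4X by fluorescence microscopy. Mean ± SD, n = 4; unpaired Student's t-test.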

Data set [7] relates to A549. Description: Inhibition of gankyrin-proteasome protein-protein interaction in human A549 cells assessed as increase in phosphorylated p53 level at serine 6 residue at 0.60 to 5 uM measured after 48 hrs by Western blotting analysis. In kind it is cell-based. To be noted: dose 0.6-5 µM. The gist of the method: as §2
Data set [8] relates to A549. Put plainly: Inhibition of colony formation in human A549 cells at 0.5 uM incubated for 48 hrs followed by replacement of fresh media every alternative day measured after 7 days by crystal violet staining based clonogenic assay relative to control; values are per cent of control. The following applies: A549, 48 h.
The subject of data set [9] is A549. Put plainly: Inhibition of gankyrin-proteasome protein-protein interaction in human A549 cells assessed as increase in p53 level at 0.12 to 1 uM measured after 48 hrs by Western blotting analysis. To be noted: dose 0.12-1 µM. It is filed as cell-based. The procedure, abridged: as §2
Data set [10] relates to A549. Description: Inhibition of gankyrin-proteasome protein-protein interaction in human A549 cells assessed as increase in phosphorylated p53 level at serine 6 residue at 0.12 to 1 uM measured after 48 hrs by Western blotting analysis. It is filed as cell-based. To be noted: dose 0.12-1 µM. The procedure, abridged:
as §2

The subject of data set [11] is A549. Description: Antiproliferative activity against human A549 cells assessed as cell growth inhibition measured after 72 hrs by MTT assay. The following applies: A549, 72 h. It is filed as functional, cell-based. The gist of the method:
as §3

In data set [12] the target is T1, 26S proteasome non-ATPase regulatory subunit 10 (Homo sapiens). Description: Binding affinity to gankyrin (unknown origin) assessed as change in melting temperature at 300 uM by SYPRO orange staining based thermal shift assay.
Data set [13] deals with MDA-MB-231. Description: Antiproliferative activity against human MDA-MB-231 cells assessed as cell growth inhibition measured after 72 hrs by MTT assay. In kind it is functional, cell-based. The following applies: MDA-MB-231, 72 h. The procedure, abridged: as §3
Data set [14] has as its system A549. Description: Colony formation in human A549 cells at 1 uM incubated for 48 hrs followed by replacement of fresh media every alternative day measured after 7 days by crystal violet staining based clonogenic assay relative to control. The following applies: A549, 48 h.
Data set [15] can be described thus: Metabolic stability in human liver microsomes assessed as compound remaining preincubated for 10 mins followed by NADPH addition measured after 60 mins by HPLC analysis. The following applies: read-out: Stability. It is filed as ADME, Microsome.
The test system of data set [16] is A549. Put plainly: Antitumor activity against human A549 cells tumor spheroids assessed as decrease in live cells by measuring green fluorescence intensity measured at 15 days by calcein AM staining based fluorescence microscopic analysis. It is filed as functional, cell-based. The following applies: dose 0.15-5 µM, time 15.0 day, DDE = dose-dependent effect. The procedure, abridged: as §4

Data set [17] has as its system A549. Put plainly: Inhibition of gankyrin-proteasome protein-protein interaction in human A549 cells assessed as increase in Rb level at 0.12 to 1 uM measured after 48 hrs by Western blotting analysis. The following applies: dose 0.12-1 µM. In kind it is cell-based. The procedure, abridged:
as §2

Data set [18] deals with T1, 26S proteasome non-ATPase regulatory subunit 10 (Homo sapiens). Description: Binding affinity to gankyrin (unknown origin) expressed in Escherichia coli BL21 (DE3) expression system assessed as formation of white precipitation of the compound at 1.5 uM.

Activity calls are given as the source filed them. The calls are words filed in the database; no cut-off is given here.

`FC(F)(F)c1ccc(-c2cn(CCCC(=S)Nc3ccc(-c4ccccc4)cc3)nn2)cc1`: the “fold change (FC)” value is 3.8 in [1] and 4 in [3]. Besides, the outcome in data set [2], in data set [4], in [7], in data set [9], in [10] and in [12] was Active. Further, the outcome in data set [17] and in data set [18] was Active. Also, in data set [5], the 50% inhibitory concentration (IC50) at 72 h is more than 100 µM. Further, the Activity entry in data set [6] and in [16] was “Dde” throughout. Besides, the growth, % of control at 0.5 µM in [8] was 83.8%. The concentration for half-maximal inhibition (IC50) in data set [11] is 1 µM; in data set [13], more than 100 µM. The growth, % of control at 1 µM in data set [14] came to 61.4%. Further, the remaining at 1 h in data set [15] worked out at 80%.

One may read the IC50 as the point on the concentration scale where inhibition reaches its midpoint.
